Test: Toxicity liver stage against HepG2, at 10uM
Type: cell-based
Set-up: test concentration 10 uM, cell line HepG2-A16-CD81EGFP
Conditions: human, HepG2-A16-CD81EGFP cells; read-out: INHIBITION
Procedure, shortened: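 Uninfected HepG2-A16-CD81EGFP cells, 3 × 10^3 per well, 1536-well, plated on prespotted compound at 10 μM final, parasite-free screening media added to match infected plates; puromycin 10 μM positive, DMSO 0.5% negative; run in parallel with 48 h PbLuc assay at 37 °C, 5% CO2; viability by CellTiter-Glo luminescence, normalized to controls.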

Structure (SMILES)	cytotoxicity at 10 µM
Cc1[nH]c2nc(CNc3ccccc3Cl)nn2c(=O)c1C	-1.29%
COc1ccc2c(c1)CN(C)C(=O)CCN2CC(O)C(F)(F)F (centres undefined)	-6.84%
Cc1occc(=O)c1OCC(=O)N1CCc2ccccc2C1	-0.765%
Cc1nn(-c2ccc(C(=O)O)cc2)c2c1C(c1ccsc1)SCC(=O)N2 (centres undefined)	0.153%
CC(C)c1sc(Br)nc1C(=O)NCc1ccco1	-2.89%
CCN(c1ccsc1C(=O)N1CCC(C)CC1)S(=O)(=O)c1ccccc1	14.7%
COc1cccc(-c2cnc3n2CCC32CCN(C(C)=O)CC2)c1	-2.05%
O=C(c1ccsc1)N1CCC2(CCN2Cc2ccc(F)cc2)C1 (centres undefined)	-144%
Cc1cc(NCCO)nc(N2CCN(C)CC2)c1C#N	-17.4%
CCc1c(C(=O)O)nnn1-c1cc(C)ccc1C	-23.7%
CCc1c(C)n(CCOC)c2nc3ccccc3n2c1=O	-0.277%
O=C(NCCCN1CCOCC1)c1cc(-c2ccc3c(c2)CCO3)n[nH]1	-3.73%
CC(C)CCn1[nH]c(CNc2ccccc2)nc1=O	1.62%
O=C(c1ccsc1)N1CCc2c(COCc3ccncc3)cncc2C1	-1.48%
Cc1nn(CC(=O)N2CCN(c3ccc(F)cc3)CC2)c(C)c1Cl	6.87%
FC(F)(F)c1cc(C2CCN(c3cnccn3)CC2)n2ccnc2n1	-1.53%
CC(C)N1CCCC1c1cc(C(F)(F)F)[nH]n1 (centres undefined)	0.171%
COc1cc2cc3c(nc2cc1OC)OCCN(CC1CC1)C3	5.37%
O=C(NC1CC1)c1cc(C2CCCN(Cc3ccccn3)C2)no1 (centres undefined)	-31.9%
O=C(Cc1ccccn1)N1CCC(c2noc(-c3ccncc3)n2)CC1	-26.8%
O=C(c1ccco1)N1CCC(n2nc(-c3ccco3)ccc2=O)CC1	-20.5%

Structure (SMILES)	cytotoxicity at 10 µM
Cc1ccc2nc(C3CCN(CC(C)C)CC3)nc(O)c2c1	7.69%
Cc1ncc2c(n1)CN(Cc1ncc(C(C)(C)C)o1)CC2	0.96%
N#CCCN(CCC#N)Cc1ccc(Br)c2cccnc12	1.73%
Cc1cc(C)c(S(N)(=O)=O)cc1C(=O)NCCN1CCC(C)CC1	-0.77%
O=C(NCc1ccon1)c1c(F)cc(Br)cc1F	12.3%
Cc1cc2ccccc2n1CC(=O)NC(C)C(=O)N1CCOCC1 (centres undefined)	3.57%
CCC1(CC)CC(=O)N(CC(O)c2cccc(Br)c2)C1=O (centres undefined)	3.89%
Cn1cnc2c1CCN(CC(=O)NC1CCCCNC1=O)C2 (centres undefined)	-5.97%
CNS(=O)(=O)CC(=O)N1CCC(c2ccc(F)c(F)c2)CC1	0.696%
CCS(=O)(=O)NCCNC(C)(C)c1nc(C)cs1	-0.396%
O=C(COCc1ccccc1)NCc1ccc(O)c(F)c1	1.05%
Cc1cc(CN(C)C(=O)CC(C)C)no1	-3.57%
O=C(NCCc1nccs1)N1CCC(n2cccc2)CC1	5.87%
Cc1csc(CN(C)CCCOc2cccc(C#N)c2)n1	-7.03%
CC(C)(C)C(Cn1ccnc1)NC(=O)NCc1ccco1 (centres undefined)	-1.85%
Cc1ccc(C(=O)NCCCS(=O)(=O)c2ccccc2)c(=O)[nH]1	-4.97%
CC(C(=O)Nc1ccnn1C(C)C)N1CCN(Cc2ccccc2)CC1 (centres undefined)	-7.55%
CN(Cc1ccc(F)cc1)S(=O)(=O)N1CCOCC1	2.35%
Cc1cc(C)n(CCCNC(=O)C(C)NC(=O)CC2CCCCC2)n1 (centres undefined)	-1.06%
CC(C)n1nc2c(cc1=O)CN(CCOc1ccc(C#N)cc1)CC2	14.9%
CC(C)c1nsc(N2CCSCC2)n1	-11.6%

Structure (SMILES)	cytotoxicity at 10 µM
CC(C)(C)c1nc(CNC(=O)N2CCc3ccccc3C2CO)no1 (centres undefined)	6.56%
Cn1cnnc1C1CCN(c2cncc(-n3cccn3)n2)CC1	-8.37%
CCc1nnsc1C(=O)NC1CCN(c2ccccn2)CC1	-2.49%
O=C(c1cccnc1-n1cncn1)N1CCN(CC2CC2)CC1	-10.9%
CCC(C)NC(=O)Cc1c(C)nc2c(c1C)c(=O)[nH]n2C (centres undefined)	-11.4%
CCn1c(CN(C)C)nnc1C1CCN(Cc2ccccn2)CC1	12.5%
CC(C)c1nc(CN(C)C(=O)C2CC(=O)N(Cc3ccncc3)C2)cs1 (centres undefined)	-3.75%
CC(=O)N[C@@H]1CN(C(=O)c2cc3sccc3[nH]2)C[C@H]1c1ccc(C)o1	8.98%
CCc1ccc(CN2CCN(c3ccc(Cl)nn3)CC2)nc1	-2.98%
CCC[C@@H]1CN(c2ncnc3sccc23)C[C@H]1C(=O)O	1.96%
Cc1nc(CCN2CCCCC2)n(-c2ccc(F)cc2)n1	-2.23%
C[C@@H]1CN(C(=O)C2CCS(=O)(=O)CC2)C[C@]1(C)O	-4.11%
COc1ccccc1-c1ncc(CN2C[C@@H](N(C)C)[C@H](C(C)C)C2)s1	-12.3%
CCN(Cc1cnn(CC)c1)Cc1c(Cl)cncc1Cl	-2.65%
COc1ccc(CN2CC[C@@H](N)[C@@H](OC)C2)cc1Cn1cncn1	-3.7%
Cc1cccc(C(C(=O)N2CC(c3cccnc3)C2)N(C)C)c1 (centres undefined)	-4.8%
Cc1cnn(-c2cncc(C(N)=O)c2)c1	3.04%
Cc1ncoc1C(=O)N1CCOC(CCCC(C)C)C1 (centres undefined)	8.29%
COC(=O)NCC(=O)N1CCC(c2nc3cc(F)ccc3[nH]2)CC1	3.67%
Cc1ccc(N2Cc3cnn(Cc4ccc(F)cc4)c3C2)nn1	0.209%
c1cnnc(N2CCC(c3nnc(Cn4ccnc4)n3C3CC3)CC2)c1	6.71%

Structure (SMILES)	cytotoxicity at 10 µM
O=C(c1ccc(C2CCNC2)cc1)N1CCC(N2CCC(O)CC2)CC1 (centres undefined)	-7.62%
Cc1ccc(NC(=O)N2CCCC2)c(OCC2CCCO2)c1 (centres undefined)	6.36%
O=C(Nc1ccc(CCN2CCOCC2)cc1)C1CCCC1	-16%
COc1cc(C2(C(=O)N3CCCC(n4cncn4)C3)CC2)ccc1C (centres undefined)	-6.16%
Cc1cc(C)n(CC2CCCCN2CCc2ccncc2)n1 (centres undefined)	-7.07%
Cc1cc(C)n(CC(=O)N2CCC(Nc3cccnn3)CC2)n1	-0.397%
O=C(CCOc1cccc(Cl)c1)N1CCN(c2cnccn2)CC1	-0.284%
O=C(NCc1nnc2n1CCC2)N1CCc2sccc2C1	-12.5%
CN(C)CCC1CCN(Cc2ccn(C)c(=O)c2)CC1	-12.5%
COc1ccc(C(=O)N(C)Cc2nnc3ccccn23)c(OC)c1OC	-11.5%
Cc1nc(C)n(CC2CCCN2CCC(=O)N2CCCCC2)n1 (centres undefined)	-2.67%
O=C(CCc1ccccn1)N1CCCC1	-6.96%
Cc1ncc(CN2CCOC(CN(C)c3cccnn3)C2)s1 (centres undefined)	2.86%
CC(C)(C)c1cn2nc(N3CCCC(Cn4cncn4)C3)sc2n1 (centres undefined)	-9.32%
COc1cccc(CNCc2c(C(C)C)nn(C)c2N(C)C)c1OC	1.87%
CNc1cc(C2CCCN2C(=O)c2ccc(=O)[nH]n2)ccn1 (centres undefined)	-5.04%
Cc1nn(C)c(N(C)C)c1CNCc1nnc2n1CCCCC2	-5.68%
O=C(c1ccncc1)N1CCCC2(CCN(c3cccnc3)C2=O)C1 (centres undefined)	-131%
c1ccc(Cn2cc3c(n2)C(CNCC2CCOCC2)OCC3)nc1 (centres undefined)	-149%
CC(Cn1ccnc1)NCc1cc(Br)c2c(c1)OCO2 (centres undefined)	12.9%
CN(C)C(=O)CN1CCOCC2(CCN(CC3CCOC3)CC2)C1 (centres undefined)	7.54%
